≈ marks a conversion by molar mass, not a printed value.
What was measured:
Plasmodium falciparum = assay: Antimalarial activity against chloroquine-sensitive Plasmodium falciparum 3D7; assay type: functional, organism-based
Summary of the method: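 Chloroquine-sensitive P. falciparum 3D7 grown in vitro with ciprofloxacin as the reference standard; IC50 reported as mass concentration ± SE.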

HEK293 [1] = assay: Cytotoxicity against human HEK293 cells 1 to 100 uM after 24 to 72 hrs by MTT assay; assay type: cell-based
Summary of the method: (§1)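 HEK-293 monolayers were kept in DMEM at 37 °C under 5% CO2 and seeded at about 4000 cells/well for 24 h. Medium was then replaced with fresh medium holding compound at 1, 10, 20, 30, 50 and 100 concentration units, and cells were incubated 24, 48 and 72 h. Viability was read by MTT and IC50 calculated.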

HEK293 [2] = assay: Cytotoxicity against human HEK293 cells after 24 to 72 hrs by MTT assay; assay type: cell-based; summary of the method: as §1

SMILES	IC50 (Plasmodium falciparum) [µg/mL]	Activity (HEK293 [1])	IC50 (HEK293 [2]) [µM]
CCOC(=O)c1c[nH]c2cc(Cl)c(F)cc2c1=O	5.81 (≈ 21.5 µM)		
CCCn1cc(Cn2cc(C(=O)OCC)c(=O)c3cc(F)c(Cl)cc32)nn1	5.4 (≈ 13.7 µM)		
CCOC(=O)c1cn(Cc2cn(CCO)nn2)c2cc(Cl)c(F)cc2c1=O	14.3 (≈ 36.3 µM)		
CCOC(=O)c1cn(Cc2cn(CC(=O)OC)nn2)c2cc(Cl)c(F)cc2c1=O	5.26 (≈ 12.4 µM)		
CCCCn1cc(C(=O)OCC)c(=O)c2cc(F)c(Cl)cc21	6.96 (≈ 21.4 µM)		
CCOC(=O)c1cn(C(C)C)c2cc(Cl)c(F)cc2c1=O	6.97 (≈ 22.3 µM)		
C#CCn1cc(C(=O)OCC)c(=O)c2cc(F)c(Cl)cc21	3.46 (≈ 11.2 µM)		
O=C(O)c1c[nH]c2cc(Cl)c(F)cc2c1=O	4.32 (≈ 17.9 µM)	Non-toxic	
CCOC(=O)c1cn(C)c2cc(Cl)c(F)cc2c1=O	11.8 (≈ 41.7 µM)		
CCOC(=O)c1cn(CC)c2cc(Cl)c(F)cc2c1=O	15.2 (≈ 51.1 µM)		
CCCn1cc(C(=O)OCC)c(=O)c2cc(F)c(Cl)cc21	4.86 (≈ 15.6 µM)		
CCOC(=O)c1cn(Cc2cn(Cc3ccccc3)nn2)c2cc(Cl)c(F)cc2c1=O	12.2 (≈ 27.7 µM)		
CCOC(=O)c1cn(Cc2cn(-c3ccc(Cl)cc3)nn2)c2cc(Cl)c(F)cc2c1=O	13 (≈ 28.2 µM)		
CCOC(=O)c1cn(Cc2cn(-c3cccc(Cl)c3)nn2)c2cc(Cl)c(F)cc2c1=O	2.73 (≈ 5.92 µM)		
CCOC(=O)c1cn(CCO)c2cc(Cl)c(F)cc2c1=O	4.26 (≈ 13.6 µM)		
CCOC(=O)c1cn(CC#N)c2cc(Cl)c(F)cc2c1=O	2.56 (≈ 8.29 µM)		
CCOC(=O)c1cn(Cc2ccccc2)c2cc(Cl)c(F)cc2c1=O	6.83 (≈ 19 µM)		
CCOC(=O)c1cn(Cc2c[nH]nn2)c2cc(Cl)c(F)cc2c1=O	1.33 (≈ 3.79 µM)	Toxic	
CCOC(=O)c1cn(Cc2cn(-c3ccc(F)cc3)nn2)c2cc(Cl)c(F)cc2c1=O	4.3 (≈ 9.67 µM)		63.8
CCOC(=O)c1cn(Cc2cn(-c3ccc(F)c(Cl)c3)nn2)c2cc(Cl)c(F)cc2c1=O	3.4 (≈ 7.09 µM)		41.9
CCOC(=O)c1cn(Cc2cn(-c3ccnc4cc(Cl)ccc34)nn2)c2cc(Cl)c(F)cc2c1=O	4.06 (≈ 7.92 µM)	Non-toxic	
O=C(O)c1cn(C2CC2)c2cc(N3CCNCC3)c(F)cc2c1=O [CIPROFLOXACIN]	8.82 (≈ 26.6 µM)		

— ChEMBL document CHEMBL1955758, “Synthesis and in vitro antiplasmodial activities of fluoroquinolone analogs” (Eur J Med Chem, 2012)
